Results collected from several papers.
Compare with care: the assays were run in different laboratories.
RXFP3: Relaxin-3 receptor 1 (RXFP3, Homo sapiens, UniProt Q9NSD7)
MTOR: Serine/threonine-protein kinase mTOR (MTOR, Homo sapiens, UniProt P42345)
BACE1: Beta-secretase 1 (BACE1, Homo sapiens, UniProt P56817)
Delta-aminolevulinic acid dehydratase C162A/K59N: Delta-aminolevulinic acid dehydratase (Homo sapiens, UniProt P13716, C162A/K59N)
EGFR L858R/T790M: Epidermal growth factor receptor (EGFR, Homo sapiens, UniProt P00533, L858R/T790M)
ELANE: Neutrophil elastase (ELANE, Homo sapiens, UniProt P08246)
BRAF: Serine/threonine-protein kinase B-raf (BRAF, Homo sapiens, UniProt P15056)
SMUG1: SMUG1 (Homo sapiens, UniProt Q53HV7)
EPHB2: Ephrin type-B receptor 2 (EPHB2, Homo sapiens, UniProt P29323)

| SMILES | target | assay | conditions | IC50 [µM] |
| --- | --- | --- | --- | --- |
| O=C(Nc1ccc(-c2nc(-c3ccc(Cl)cc3)no2)cc1)C1CC(=O)N(Cc2cccnc2)C1 (stereo not shown) | RXFP3 | cAMP, antagonist, TR-FRET |  | 1.49 |
| Nc1ncc(-c2nc(N3CCOCC3)nc(N3C[C@H]4CC[C@@H](C3)O4)n2)c(C(F)F)n1 | MTOR | ligand displacement, TR-FRET |  | 0.0422 |
| O=C(Nc1ccn(Cc2ccc(O)cc2C(F)(F)F)n1)c1c(F)cccc1F | Transient receptor potential cation channel subfamily V member 4 (TRPV4, Homo sapiens, UniProt Q9HBA0) | ion current, inhibitor |  | > 10 |
| CC(C)=CCCC(C)=CCc1c(O)cc(O)c2c(=O)c(-c3ccc(O)cc3O)coc12 | BACE1 | enzyme activity, inhibitor |  | 45 |
| CCC(C)(O)C(=O)N1CCC(NC(=O)Nc2ccc(OC(F)(F)F)c(F)c2)CC1 (stereo not shown) | Bifunctional epoxide hydrolase 2 (Ephx2, Mus musculus, UniProt P34914) | enzyme activity, inhibitor |  | 0.013 |
| C[C@]1(C(=O)[C@H](CC2CCCCC2)NC(=O)[C@@H]2COCCCCCC(=O)N3CCC[C@H]3C(=O)N2)CO1 | Proteasome Macropain subunit MB1 (PSMB5, Homo sapiens, UniProt P28074) | enzyme activity, inhibitor, fluorescence |  | > 10 |
| O=C(Nc1ccc(-c2nc(-c3ccccc3)no2)cc1)C1CC(=O)N(Cc2cccnc2)C1 (stereo not shown) | RXFP3 | cAMP, antagonist, TR-FRET |  | 7.69 |
| CN1CCCN=C1/C=C/c1cccc(O)c1 | Delta-aminolevulinic acid dehydratase C162A/K59N | enzyme activity, inhibitor, absorbance | pH 8, with preincubation | 18 |
| CCCc1cc2cc(-n3nc(C)c4c3CC(C)(C)CC4=O)cc(N[C@H]3CC[C@H](O)CC3)c2c(=O)[nH]1 | Endoplasmin (HSP90B1, Canis lupus familiaris, UniProt P41148) | ligand displacement, FP |  | > 50 |
| Cc1ncsc1-c1ccc(CNC(=O)[C@@H]2C[C@H](O)CN2C(=O)[C@@H](NC(=O)C2(F)CC2)C(C)(C)C)c(OCCOc2ccc(CN3CCN(c4cc(-c5ccccc5O)nnc4N)CC3)cc2)c1 | SWI/SNF-related matrix-associated actin-dependent regulator of chromatin subfamily A member 2, bromodomain (SMARCA2, Homo sapiens, UniProt P51531) | ligand displacement, TR-FRET |  | 0.67 |
| NS(=O)(=O)c1cc2c(cc1C(F)(F)F)NC(Cc1ccccc1)NS2(=O)=O (stereo not shown) | Delta-aminolevulinic acid dehydratase C162A/K59N | enzyme activity, inhibitor, absorbance | pH 8, with preincubation | 130 |
| C=C(Cl)C(=O)Nc1cc(Nc2nc(N3CCOCC3)c3sccc3n2)c(OC)cc1N(C)CCN(C)C | EGFR L858R/T790M | enzyme activity, inhibitor, ELISA |  | 0.063 |
| [N-]=[N+]=N[C@H](CC(=O)NO)Cc1ccc(O)cc1 | Endoplasmic reticulum aminopeptidase 2 (ERAP2, Homo sapiens, UniProt Q6P179) | enzyme activity, inhibitor, fluorescence |  | 59 |
| Cc1cccc(C(=O)Oc2c(Cl)nnc3ccccc23)c1 | ELANE | enzyme activity, inhibitor, fluorescence |  | 4.8 |
| COc1ccc(S(=O)(=O)ON=C2C=C(C)C(=O)C(C)=C2)cc1 | Histone acetyltransferase KAT5 (KAT5, Homo sapiens, UniProt Q92993) | enzyme activity, inhibitor, radiometric |  | > 100 |
| COc1ccc2c(Oc3ccc4c(C(=O)Nc5ccccc5N)cccc4c3)ccnc2c1 | BRAF | enzyme activity, inhibitor |  | > 0.5 |
| O=C(Nc1ccc(Cl)cc1)N1CCC(n2c(=O)[nH]c3c(Br)cccc32)CC1 | SMUG1 | enzyme activity, inhibitor |  | > 100 |
| CN1CCN(c2ccc(Nc3ncc4cc(C#N)c(=O)n(C5CCCC5)c4n3)cc2)CC1 | EPHB2 | enzyme activity, inhibitor |  | 0.0868 |
| CCn1ncc2c1-c1cnc(N)c(c1)O[C@H](C)c1cc(F)ccc1-c1nn(C)nc1C2 | Muscle, skeletal receptor tyrosine-protein kinase (MUSK, Homo sapiens, UniProt O15146) | enzyme activity, inhibitor, radiometric |  | 0.044 |
| O=C(Nc1ccc(-c2nc(-c3ccc(C(F)(F)F)cc3)no2)cc1)C1CC(=O)N(Cc2cccnc2)C1 (stereo not shown) | RXFP3 | cAMP, antagonist, TR-FRET |  | 2.17 |
| O=C(Nc1ccc(Cl)c(Cl)c1)N1CCC(n2c(=O)[nH]c3c(Br)cccc32)CC1 | SMUG1 | enzyme activity, inhibitor |  | > 100 |
| Cc1ccc(C(=O)Nc2ccc(Oc3cc4cnn(C)c4cc3-c3cn[nH]c3)c(F)c2)c(=O)n1-c1ccc(F)cc1 | Proto-oncogene tyrosine-protein kinase ROS (ROS1, Homo sapiens, UniProt P08922) | phosphorylation in cells, inhibitor, western blot |  | 0.17 |
| Nc1ncc2c(n1)-c1c([nH]c3ccc(-c4ccc(F)cc4)cc13)CCC2 | Non-receptor tyrosine-protein kinase TYK2, JH2 (TYK2, Homo sapiens, UniProt P29597) | target engagement in cells, BRET |  | > 10 |

| SMILES | target | assay | conditions | IC50 [µM] |
| --- | --- | --- | --- | --- |
| CC[C@@H](C(=O)Nc1ccc(C(N)=O)c(F)c1)n1cc(OC)c(-c2cc(Cl)ccc2-n2cc(C(F)(F)F)nn2)cc1=O | Tissue-type plasminogen activator (PLAT, Homo sapiens, UniProt P00750) | enzyme activity, inhibitor |  | > 10 |
| Cc1cccc(C(=O)n2ncc(=O)c3cc([N+](=O)[O-])ccc32)c1 | ELANE | enzyme activity, inhibitor, fluorescence |  | 0.26 |
| Cc1cc2cc(c1)C(=O)N[C@H]([C@H](O)CN(Cc1cccc(C(C)C)c1)C(=O)OC(C)(C)C)CCC/C=C/CCCC2=O | BACE1 | enzyme activity, inhibitor |  | > 10 |
| NCCCC[C@H](NC(=O)[C@@H]1CCCN1C(=O)[C@@H]1CSSC[C@H](N)C(=O)N[C@@H](Cc2ccc(O)cc2)C(=O)N[C@@H](Cc2ccccc2)C(=O)N[C@@H](CCC(N)=O)C(=O)N[C@@H](CC(N)=O)C(=O)N1)C(=O)NCC(N)=O | Vasopressin V2 receptor (AVPR2, Homo sapiens, UniProt P30518) | ligand displacement, radioligand | cell membranes | 0.014 |
| Cc1ccc(NC(=O)c2ccc(C)c(C(F)(F)F)c2)cc1C#Cc1nn(C2CCC(O)CC2)c2ncnc(N)c12 (stereo not shown) | EPHB2 | enzyme activity, inhibitor, radiometric |  | 0.033 |
| O=Cc1cc(Br)cc(Br)c1O | Delta-aminolevulinic acid dehydratase C162A/K59N | enzyme activity, inhibitor, absorbance | pH 8, with preincubation | 22 |
| C[C@@H]1COCCN1c1nc(-c2cnc(N)nc2C(F)F)nc(N2CCOCC2)n1 | MTOR | ligand displacement, TR-FRET |  | 0.0324 |
| CC(C)C[C@H](NC(=O)[C@H](Cc1ccccc1)NC(=O)[C@@H](N)Cc1ccc(O)cc1)C(=O)N[C@@H](Cc1ccccc1)C(=O)N[C@@H](CCCNC(=N)N)C(=O)N1CCC[C@H]1C(=O)N[C@@H](CCCNC(=N)N)C(=O)N[C@@H](CC(N)=O)C(N)=O | Neuromedin-U receptor 2 (Mus musculus, UniProt Q8BZ39) | ligand displacement, radioligand |  | 9.12e-05 |
| N#CC(C(=O)c1ccc(Cl)cc1Cl)=C1NC(=O)c2ccc(OCc3ccc4c(c3)OCO4)cc2N1 | Cytoplasmic dynein 2 heavy chain 1 (DYNC2H1, Homo sapiens, UniProt Q8NCM8) | ATPase activity, inhibitor |  | 11 |
| CCCS(=O)(=O)Nc1ccc(F)c(C(=O)c2c[nH]c3ncc(-c4ccc(CNC(=O)COCC(=O)NCc5ccc(-c6cnc7[nH]cc(C(=O)c8c(F)ccc(NS(=O)(=O)CCC)c8F)c7c6)cc5)cc4)cc23)c1F | Serine/threonine-protein kinase B-raf (BRAF, Homo sapiens, UniProt P15056, Q461A/V600E) | enzyme activity, inhibitor, ELISA |  | ~0.464 |
| CC(C)(C)n1nc(-c2ccc3nc(OC4CC4)ccc3c2)c(C(N)=O)c1N | BRAF | cell-free assay |  | > 10 |
| O=c1oc2c(O)c(O)cc3c(=O)oc4c(O)c(O)cc1c4c23 | DNA polymerase iota (Homo sapiens, UniProt Q9UNA4) | enzyme activity, inhibitor |  | 0.081 |
| Cc1c(Cl)cccc1Nc1ccccc1C(=O)O | Delta-aminolevulinic acid dehydratase C162A/K59N | enzyme activity, inhibitor, absorbance | pH 8, with preincubation | 2.1 |
| CC(C)=CCCC(C)=CCc1c(O)cc2occ(-c3ccc(O)cc3)c(=O)c2c1O | BACE1 | enzyme activity, inhibitor |  | > 200 |
| CCOC(F)(F)c1nnc2cnc(-c3cnc(OCC(F)(F)F)c(F)c3)cn12 | Sodium channel protein type 8 subunit alpha (Rattus norvegicus, UniProt O88420) | ion current, inhibitor, patch clamp |  | 0.18 |
| O=C(N/N=C/c1cccn1CCN1CCOCC1)Nc1cc2c(Nc3ccc(F)c(Cl)c3)ncnc2cc1O[C@H]1CCOC1 | EGFR L858R/T790M | enzyme activity, inhibitor |  | 0.0167 |
| COc1ccc(-c2coc3cc(O)c(CC=C(C)C)c(O)c3c2=O)c(O)c1 | BACE1 | enzyme activity, inhibitor |  | 42 |
| Cc1ccccc1-c1noc(-c2ccc(NC(=O)C3CC(=O)N(Cc4cccnc4)C3)cc2)n1 (stereo not shown) | RXFP3 | cAMP, antagonist, TR-FRET |  | > 10 |
| Nc1cccc(-c2cc3c(Oc4cccc(O)c4)ncnc3[nH]2)c1 | BRAF | cell-free assay, inhibitor |  | 0.832 |
| O=C1N[C@H](C(=O)O)CS1 | Hydroxycarboxylic acid receptor 2 (HCAR2, Homo sapiens, UniProt Q8TDS4) | ligand displacement, radioligand | cell membranes | ~900 |
| C=CC(=O)Nc1cc(Nc2nccc(-c3cn(C4CC4)c4ccccc34)n2)c(OC)cc1N(C)CCN(C)C | Epidermal growth factor receptor (EGFR, Homo sapiens, UniProt P00533, L747S) | enzyme activity, inhibitor, TR-FRET |  | 0.00309 |
| Cc1cccc(C(=O)Oc2cnnc3ccc([N+](=O)[O-])cc23)c1 | ELANE | enzyme activity, inhibitor, fluorescence |  | 0.59 |
| CC(=O)N[C@H]1CSSC[C@@H](C(=O)N[C@H](Cc2c[nH]c3ccccc23)C(N)=O)NC(=O)[C@@H](Cc2ccccc2)NC(=O)[C@H](CCCNC(=N)N)NC1=O | Melanocortin receptor 3 (MC3R, Homo sapiens, UniProt P41968) | ligand displacement, radioligand |  | > 5 |
